Here are results for 35 molecules from the M2OR odorant receptor database.

The structures appear in SMILES notation.
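Note: active if original authors judged signal statistically different from baseline.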

One assay addresses T1, OR2W3 (Homo sapiens) (UniProt Q7Z3T1).
T1 sequence (whole entry): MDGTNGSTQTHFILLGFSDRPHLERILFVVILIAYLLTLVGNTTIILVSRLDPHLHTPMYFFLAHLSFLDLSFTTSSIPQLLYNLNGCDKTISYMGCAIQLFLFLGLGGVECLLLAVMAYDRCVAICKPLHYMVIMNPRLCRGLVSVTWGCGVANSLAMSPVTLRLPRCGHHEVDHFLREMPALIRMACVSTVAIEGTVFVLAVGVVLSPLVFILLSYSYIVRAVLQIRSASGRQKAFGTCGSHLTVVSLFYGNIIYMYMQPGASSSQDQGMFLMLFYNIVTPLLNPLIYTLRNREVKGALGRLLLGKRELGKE
As to conditions: stereoisomer not certain. The gist of the method: (§1)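 Each receptor–molecule pair is labelled responsive or non-responsive (inactive) according to whether the original authors judged the measured signal statistically different from baseline. The data were taken from the main text and supplementary material of published papers and checked for typos and inconsistencies. Assay methods differed by source, with transient luciferase assays in mammalian cell lines being common.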
For the molecule `CCCCCCCCCCCCCCCCCC(=O)OC`, the “odorant receptor agonist call” value was “inactive”.

Regarding `CCCCCCCCCC(=O)OC`, the “odorant receptor agonist call” value is “inactive”. Same read-out and setting: the entry for `CCCCCCCCCCCCCCCC(=O)[O-].[H+]` is “inactive”; for `CCC(O)CC` it is “inactive”. On the same count and under the same terms, the entry for `CCCCCCCCCCCC(=O)OC` is “inactive”; for `CC(C)=CCCC(C)=CCCC(C)=CCO` it is “inactive”; for `CCCCCCCCCCCC(=O)OCC` it is “inactive”.

`CCCCCCCCCCCCCCCCCC(=O)[O-].[H+]`: the “odorant receptor agonist call” value was “inactive”. Still for that read-out and setting: to `CCCO` belongs “inactive”. Same read-out and setting: to `CCCCCCCCCCCCCC(=O)OCC` belongs “inactive”; to `CC(C=O)Cc1ccc(C(C)(C)C)cc1` (stereo unspecified), “inactive”; to `Cc1cnc(C)cn1`, “inactive”. Same read-out and setting: to `CCCCCCCCCCCCO` belongs “inactive”; to `CCCCCCCCCCCCCCCC(=O)OC`, “inactive”.

As for `CCCCCCCCCCCCCC(=O)O`, the “odorant receptor agonist call” value was “inactive”.

Take `COc1ccc2[nH]cc(CCNC(C)=O)c2c1`: the “odorant receptor agonist call” value is “inactive”. Take `CCCCCCCCCCCCCCC(=O)O`: the “odorant receptor agonist call” value was “inactive”. Still for that read-out and setting: the entry for `CCCCCCCCCCCCCCCC(=O)OCC` is “inactive”; for `CCCC(=O)CC` it is “inactive”; for `Cc1ccc(C(C)C)cc1` it is “inactive”. Consider `Cc1cccc(C)c1C`, for which the “odorant receptor agonist call” value is “inactive”.

The target in a further assay is T2, OR3A1 (Homo sapiens) (UniProt P47881).
T2 sequence (whole entry): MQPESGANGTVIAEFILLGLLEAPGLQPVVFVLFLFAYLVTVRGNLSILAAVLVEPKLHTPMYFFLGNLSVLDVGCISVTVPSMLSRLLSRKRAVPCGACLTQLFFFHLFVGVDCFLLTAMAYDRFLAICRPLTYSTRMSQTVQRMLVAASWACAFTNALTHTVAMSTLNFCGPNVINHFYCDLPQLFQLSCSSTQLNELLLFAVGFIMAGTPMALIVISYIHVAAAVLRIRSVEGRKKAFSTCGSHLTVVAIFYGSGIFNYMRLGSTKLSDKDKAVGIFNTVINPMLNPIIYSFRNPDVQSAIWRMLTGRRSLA
The conditions noted are these: stereoisomer not certain. The essentials: as §1
In the case of `CC(=O)CCc1ccc(O)cc1`, the “odorant receptor agonist call” value was “inactive”.

Take `O=CCCc1ccccc1`: the “odorant receptor agonist call” value is “inactive”. Same read-out and setting: the entry for `CCCCCCCC(=O)OCCCCCC` is “inactive”. As for `CC1=CC(=O)CC(C(C)C)C1` (stereo unspecified), the “odorant receptor agonist call” value was “active”. For `CCCCCCCCCC(C)C=O` (stereo unspecified), the “odorant receptor agonist call” value is “inactive”. Still for that read-out and setting: the entry for `CC(C=O)=Cc1ccccc1` is “inactive”; for `CC(=O)OCc1ccc2c(c1)OCO2` it is “inactive”.

Take `CC(C=O)Cc1ccc(C(C)(C)C)cc1` (stereo unspecified): the “odorant receptor agonist call” value is “active”. The same measure, in the same setting: to `CC(CC=O)c1ccccc1` (stereo unspecified) belongs “active”; to `CC(CC=O)CCc1ccccc1` (stereo unspecified), “active”; to `COc1ccc(COC=O)cc1`, “inactive”. Regarding `CC(C=O)Cc1ccccc1` (stereo unspecified), the “odorant receptor agonist call” value was “active”. As to `CCC(O)c1ccccc1` (stereo unspecified), the “odorant receptor agonist call” value is “inactive”. Consider `COc1ccc(CC(C)C=O)cc1` (stereo unspecified), for which the “odorant receptor agonist call” value was “active”. On the same count and under the same terms, the entry for `Cc1ccc(CC(C)C=O)cc1` (stereo unspecified) is “active”.
